The nature of data set [1]: Toxicity against Galleria mellonella larva assessed as cuticular darkening at 50 mg/kg measured for 7 days. The following applies: in vivo, 168 h, time 7 day. The data set is classed as organism-based. The procedure, abridged:
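G. mellonella larvae (6th stage, 260–320 mg), groups of ten. Injected in the 4th left pro-leg with 10 μL at 10–50 mg/kg; controls got PBS/DMSO (DMSO <40%). Kept in the dark at 37 °C. Survival and cuticular darkening scored daily for 7 days; death taken as no movement on stimulus. Kaplan-Meier with log-rank test; two independent experiments.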

In data set [2] the test system is Leishmania infantum. The data set can be described thus: Antileishmanial activity against amastigote stage of Leishmania infantum (MHOM/FR/2008/LEM5700) infected in mouse RAW264.7 cells assessed as reduction in parasitic proliferation measured by SYBR Green 1 dye based fluorescence assay. The data set is classed as functional, organism-based. The conditions noted are these: MHOM/FR/2008/LEM5700, RAW264.7. The procedure, abridged: (§1)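 RAW 264.7 macrophages seeded at 100,000 cells/well in DMEM with 10% heat-inactivated FBS, 24 h at 37 °C, 5% CO₂. Infected with plateau-phase promastigotes (parasite:macrophage 16:1) for 24 h. Compounds serially diluted, final 391 nM–100 μM. Amastigote viability read by SYBR Green I after lysis and 3 freeze-thaw cycles. IC50 by nonlinear regression against excipient-treated controls. Miltefosine reference.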

The target of data set [3] is Aurora kinase B (Homo sapiens, UniProt Q96GD4). The data set can be described thus: Inhibition of recombinant human AURKB expressed in baculovirus infected Sf9 cells using MBP as substrate in presence of ATP measured after 30 mins by ADP-Glo assay. The conditions noted are these: sf9, 0.5 h.
Sequence of Aurora kinase B (Q96GD4 whole entry): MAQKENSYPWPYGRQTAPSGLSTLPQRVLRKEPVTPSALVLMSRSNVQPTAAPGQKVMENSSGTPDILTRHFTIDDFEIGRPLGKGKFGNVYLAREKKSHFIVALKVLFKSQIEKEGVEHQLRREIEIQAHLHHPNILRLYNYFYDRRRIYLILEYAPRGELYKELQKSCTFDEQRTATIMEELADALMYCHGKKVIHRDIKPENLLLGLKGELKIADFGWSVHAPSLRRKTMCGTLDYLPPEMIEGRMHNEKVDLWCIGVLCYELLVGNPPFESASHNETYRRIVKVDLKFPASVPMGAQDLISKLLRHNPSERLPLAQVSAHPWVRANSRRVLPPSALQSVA
Data set [4] in a line: Selectivity index, ratio of CC50 for human MRC5 cells to IC50 for amastigote stage of Leishmania donovani (MHOM/ET/67/HU3) infected in mouse RAW264.7 cells. Type of data set: toxicity, cell-based. The conditions noted are these: read-out: Ratio CC50/IC50. The procedure, abridged: (§2)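 Selectivity index is CC50 on RAW 264.7 or MRC-5 cells divided by IC50 on intracellular amastigotes.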

Data set [5] addresses CDK9/cyclin T1 (Homo sapiens, UniProt P50750). The experiment in a line: Inhibition of human recombinant CDK9/CyclinT expressed in baculovirus infected Sf9 cells using YSPTSPSYSPTSPSYSPTSPSKKK as substrate in presence of ATP measured after 30 mins by ADP-Glo assay.
The target in data set [6] is Dual specificity tyrosine-phosphorylation-regulated kinase 1A (Rattus norvegicus, UniProt Q63470). The experiment in a line: Inhibition of recombinant rat DYRK1A (1 to 499 ) expressed in bacterial expression system using KKISGRLSPIMTEQ as substrate in presence of ATP measured after 30 mins by ADP-Glo assay. The following applies: 0.5 h.
Data set [7] deals with Leishmania donovani. The experiment in a line: Antileishmanial activity against amastigote stage of Leishmania donovani (MHOM/ET/67/HU3) infected in mouse RAW264.7 cells assessed as reduction in parasitic proliferation measured by SYBR Green 1 dye based fluorescence assay. The data set is classed as functional, organism-based. The conditions noted are these: MHOM/ET/67/HU3, RAW264.7. The procedure, abridged: as §1

Data set [8] in a line: Selectivity index, ratio of CC50 for mouse RAW264.7 cells to IC50 for amastigote stage of Leishmania amazonensis (MHOM/BR/73/M2269) infected in mouse RAW264.7 cells. The conditions noted are these: read-out: Ratio CC50/IC50. The data set is classed as toxicity, cell-based. The procedure, abridged: as §2
Data set [9] deals with Serine/threonine-protein kinase pim-1 (Homo sapiens, UniProt P11309). The experiment in a line: Inhibition of recombinant human PIM1 expressed in bacteria using histone H1 as substrate in presence of ATP measured after 30 mins by ADP-Glo assay. The following applies: 0.5 h.
Sequence of Serine/threonine-protein kinase pim-1 (P11309 whole entry): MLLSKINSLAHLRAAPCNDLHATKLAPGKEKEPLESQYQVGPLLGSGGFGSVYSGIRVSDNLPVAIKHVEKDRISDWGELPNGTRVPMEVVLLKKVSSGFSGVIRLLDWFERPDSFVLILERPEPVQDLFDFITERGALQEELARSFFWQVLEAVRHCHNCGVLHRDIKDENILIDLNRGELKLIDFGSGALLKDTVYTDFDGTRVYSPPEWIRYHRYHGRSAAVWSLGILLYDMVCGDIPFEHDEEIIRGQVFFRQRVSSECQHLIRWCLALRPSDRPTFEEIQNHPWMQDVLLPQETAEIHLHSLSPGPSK
Data set [10] has as its target Cyclin-dependent kinase 5/CDK5 activator 1 (Homo sapiens, UniProt Q00535). The experiment in a line: Inhibition of human recombinant CDK5/ p25 expressed in bacterial expression system using histone H1 as substrate in presence of ATP measured after 30 mins by ADP-Glo assay.
Data set [11] concerns the target CDK2/Cyclin A2 (Homo sapiens, UniProt P24941). The experiment in a line: Inhibition of human CDK2/ cyclinA using histone H1 as substrate in presence of ATP measured after 30 mins by ADP-Glo assay. Type of data set: protein-complex assay.
For data set [12], the target named is Dual specificity protein kinase CLK1 (Mus musculus, UniProt P22518). The experiment in a line: Inhibition of recombinant mouse CLK1 expressed in bacteria using GRSRSRSRSRSR as substrate in presence of ATP measured after 30 mins by ADP-Glo assay.
Sequence of Dual specificity protein kinase CLK1 (P22518 whole entry): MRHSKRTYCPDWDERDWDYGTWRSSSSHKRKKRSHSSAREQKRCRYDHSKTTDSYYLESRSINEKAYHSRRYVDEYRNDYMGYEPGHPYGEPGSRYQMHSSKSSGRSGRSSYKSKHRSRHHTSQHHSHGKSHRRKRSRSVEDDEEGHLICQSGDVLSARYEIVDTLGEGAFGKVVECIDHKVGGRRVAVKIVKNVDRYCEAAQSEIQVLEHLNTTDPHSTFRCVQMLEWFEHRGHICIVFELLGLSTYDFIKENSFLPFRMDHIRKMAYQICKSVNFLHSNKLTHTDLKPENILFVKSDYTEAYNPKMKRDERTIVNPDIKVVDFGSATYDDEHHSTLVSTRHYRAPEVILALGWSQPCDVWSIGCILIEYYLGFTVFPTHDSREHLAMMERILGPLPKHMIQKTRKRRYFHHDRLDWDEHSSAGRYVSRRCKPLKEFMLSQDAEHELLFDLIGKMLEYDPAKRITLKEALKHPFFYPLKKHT
The subject of data set [13] is Leishmania amazonensis. The experiment in a line: Antileishmanial activity against amastigote stage Leishmania amazonensis (MHOM/BR/73/M2269) infected in mouse RAW264.7 cells assessed as reduction in parasitic proliferation measured by SYBR Green 1 dye based fluorescence assay. Type of data set: functional, organism-based. The conditions noted are these: MHOM/BR/73/M2269, RAW264.7. Summed up:
as §1

Data set [14] can be described thus: Selectivity index, ratio of CC50 for human MRC5 cells to IC50 for amastigote stage of Leishmania infantum (MHOM/FR/2008/LEM5700) infected in mouse RAW264.7 cells. Type of data set: toxicity, cell-based. The following applies: read-out: Ratio CC50/IC50. Summed up: as §2
For data set [15], the system named is Leishmania braziliensis. The experiment in a line: Antileishmanial activity against amastigote stage of Leishmania braziliensis (MHOM/BR/75/M2903b) infected in mouse RAW264.7 cells assessed as reduction in parasitic proliferation measured by SYBR Green 1 dye based fluorescence assay. Type of data set: functional, organism-based. The procedure, abridged: as §1

Data set [16] in a line: Selectivity index, ratio of CC50 for human MRC5 cells to IC50 for amastigote stage of Leishmania braziliensis (MHOM/BR/75/M2903b) infected in mouse RAW264.7 cells. Type of data set: toxicity, cell-based. The following applies: read-out: Ratio CC50/IC50. The procedure, abridged: as §2
Data set [17] in a line: Selectivity index, ratio of CC50 for human MRC5 cells to IC50 for amastigote stage of Leishmania amazonensis (MHOM/BR/73/M2269) infected in mouse RAW264.7 cells. Type of data set: toxicity, cell-based. The conditions noted are these: read-out: Ratio CC50/IC50. Summed up: as §2
Data set [18] in a line: Cytotoxicity against mouse RAW264.7 cells assessed as reduction in cell growth measured after 48 hrs by SYBR Green 1 dye based fluorescence assay. The procedure, abridged:
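RAW 264.7 cells seeded at 100,000 cells/well in DMEM with 10% FBS, 24 h at 37 °C, 5% CO₂. Two-fold serial dilutions, final 49 nM–100 μM, for 48 h. Growth read by SYBR Green I. CC50 by nonlinear regression. Miltefosine reference; untreated cells as growth control.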

Data set [19] concerns Leishmania major. The data set can be described thus: Antileishmanial activity against amastigote stage of Leishmania major (MHOM/IL/81/BNI) infected in BALB/c mouse peritoneal macrophages assessed as reduction in parasitic proliferation measured after 4 days by MayGrunwald-Giemsa stain based microscopic method. The data set is classed as functional, organism-based. The conditions noted are these: Peritoneal macrophage, 96 h. The procedure, abridged: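 BALB/c peritoneal macrophages on glass slides, 1.5×10⁵ cells/mL in RPMI 1640 with 15% FBS, 24 h attachment. Infected with stationary-phase promastigotes (1.5×10⁶/mL) for 24 h at 37 °C, 5% CO₂. Washed, then exposed 4 days to 100, 10, 1, 0.1 μM (DMSO ≤1% final). Methanol-fixed, May-Grunwald-Giemsa stained, amastigotes counted in 100 macrophages per duplicate well. IC50 from amastigotes/macrophage. Run twice.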

A short description of data set [20]: Selectivity index, ratio of CC50 for mouse RAW264.7 cells to IC50 for amastigote stage of Leishmania infantum (MHOM/FR/2008/LEM5700) infected in mouse RAW264.7 cells. The data set is classed as toxicity, cell-based. The conditions noted are these: read-out: Ratio CC50/IC50. Summed up:
as §2

Data set [21] is described as follows: Selectivity index, ratio of CC50 for human MRC5 cells to IC50 for amastigote stage of Leishmania major (MHOM/IL/81/BNI) infected in BALB/c mouse peritoneal macrophages. The data set is classed as toxicity. The following applies: read-out: Ratio CC50/IC50. The procedure, abridged:
as §2

A short description of data set [22]: Selectivity index, ratio of CC50 for mouse RAW264.7 cells to IC50 for amastigote stage of Leishmania braziliensis (MHOM/BR/75/M2903b) infected in mouse RAW264.7 cells. Type of data set: toxicity, cell-based. The conditions noted are these: read-out: Ratio CC50/IC50. The procedure, abridged: as §2
Data set [23] is described as follows: Selectivity index, ratio of CC50 for mouse RAW264.7 cells to IC50 for amastigote stage of Leishmania donovani (MHOM/ET/67/HU3) infected in mouse RAW264.7 cells. Type of data set: toxicity, cell-based. The conditions noted are these: read-out: Ratio CC50/IC50. Summed up: as §2
Data set [24] can be described thus: Cytotoxicity against human MRC5 cells assessed as reduction in cell viability measured after 96 hrs by resazurin assay. Type of data set: cell-based. The procedure, abridged:
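Human MRC-5 fibroblasts grown in RPMI 1640 with 10% FBS. Exposed to 100, 10 and 1 μM in triplicate for 96 h. Then 10 μL of 700 μM resazurin added for 4 h and fluorescence read. Value is the mean of triplicates.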

Data set [25] is described as follows: Selectivity index, ratio of CC50 for mouse RAW264.7 cells to IC50 for amastigote stage of Leishmania major (MHOM/IL/81/BNI) infected in BALB/c mouse peritoneal macrophages. The data set is classed as toxicity. The conditions noted are these: read-out: Ratio CC50/IC50. Summed up: as §2

Experimental findings from ChEMBL document CHEMBL4813913, “In vitro identification of imidazo[1,2-a]pyrazine-based antileishmanial agents and evaluation of L. major casein kinase 1 inhibition” (Eur J Med Chem, 2021) are described below.

Sequence of Cyclin-dependent kinase 5/CDK5 activator 1 (Q00535 whole entry): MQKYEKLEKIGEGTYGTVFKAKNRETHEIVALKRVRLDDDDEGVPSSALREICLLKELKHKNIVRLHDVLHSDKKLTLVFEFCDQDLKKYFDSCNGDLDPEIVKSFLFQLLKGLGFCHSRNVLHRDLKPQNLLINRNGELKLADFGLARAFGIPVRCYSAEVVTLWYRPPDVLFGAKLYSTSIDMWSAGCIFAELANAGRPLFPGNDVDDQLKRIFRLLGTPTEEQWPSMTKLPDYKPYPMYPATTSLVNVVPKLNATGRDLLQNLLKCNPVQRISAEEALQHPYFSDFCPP
Sequence of Cyclin-dependent kinase 5/CDK5 activator 1 (Q15078 whole entry, further chain): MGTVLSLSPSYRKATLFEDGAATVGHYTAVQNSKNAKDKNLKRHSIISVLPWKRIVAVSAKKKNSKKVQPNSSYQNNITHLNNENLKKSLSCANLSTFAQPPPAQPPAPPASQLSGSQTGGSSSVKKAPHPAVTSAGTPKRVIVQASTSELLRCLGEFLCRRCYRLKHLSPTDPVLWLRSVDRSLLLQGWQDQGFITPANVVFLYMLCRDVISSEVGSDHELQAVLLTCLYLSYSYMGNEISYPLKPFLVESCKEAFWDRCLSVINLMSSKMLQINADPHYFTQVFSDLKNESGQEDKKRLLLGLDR
Sequence of CDK9/cyclin T1 (O60563 whole entry): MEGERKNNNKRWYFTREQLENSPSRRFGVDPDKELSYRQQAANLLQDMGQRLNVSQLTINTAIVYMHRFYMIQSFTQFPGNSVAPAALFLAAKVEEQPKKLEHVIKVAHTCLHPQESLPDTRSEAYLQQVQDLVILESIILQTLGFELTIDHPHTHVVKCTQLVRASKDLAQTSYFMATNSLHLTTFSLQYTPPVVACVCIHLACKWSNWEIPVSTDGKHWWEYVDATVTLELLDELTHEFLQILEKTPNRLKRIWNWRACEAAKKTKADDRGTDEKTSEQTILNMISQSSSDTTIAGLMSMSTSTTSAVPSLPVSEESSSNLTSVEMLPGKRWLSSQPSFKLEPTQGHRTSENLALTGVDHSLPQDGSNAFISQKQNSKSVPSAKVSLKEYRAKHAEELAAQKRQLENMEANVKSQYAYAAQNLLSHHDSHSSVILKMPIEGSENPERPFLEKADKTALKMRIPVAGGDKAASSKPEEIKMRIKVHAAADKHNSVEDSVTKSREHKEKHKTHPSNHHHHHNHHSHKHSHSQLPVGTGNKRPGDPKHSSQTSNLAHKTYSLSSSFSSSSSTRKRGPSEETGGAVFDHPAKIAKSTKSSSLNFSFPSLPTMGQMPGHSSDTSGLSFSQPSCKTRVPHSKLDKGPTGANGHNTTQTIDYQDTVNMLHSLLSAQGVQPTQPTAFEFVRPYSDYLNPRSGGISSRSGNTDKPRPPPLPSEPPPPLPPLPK
Sequence of CDK9/cyclin T1 (P50750 whole entry): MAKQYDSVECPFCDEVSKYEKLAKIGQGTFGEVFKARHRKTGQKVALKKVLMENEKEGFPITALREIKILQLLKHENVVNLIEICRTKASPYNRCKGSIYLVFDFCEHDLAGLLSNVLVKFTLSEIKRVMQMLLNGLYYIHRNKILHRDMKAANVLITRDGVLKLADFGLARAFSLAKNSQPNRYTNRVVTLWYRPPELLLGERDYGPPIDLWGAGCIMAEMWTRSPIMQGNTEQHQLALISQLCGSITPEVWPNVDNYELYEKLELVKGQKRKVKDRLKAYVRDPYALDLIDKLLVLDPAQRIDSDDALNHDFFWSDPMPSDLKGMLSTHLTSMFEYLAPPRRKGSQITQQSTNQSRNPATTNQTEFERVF

With `CN(C)c1nccn2c(-c3cnn(C)c3)c(-c3ccc(F)cc3)nc12`, the Activity result in data set [1] is “Non-Toxic”. Further, the IC50 in [2] was 2.6 µM; in data set [5], greater than 10 µM; in [7], 1.27 µM; in data set [10], greater than 10 µM; in data set [11], greater than 10 µM; in data set [12], greater than 10 µM. For the same compound, the IC50 in data set [13] and in [15] was greater than 25 µM each time. In addition, the “inhibition (INH)” value in data set [3], in data set [6] and in [9] was “Not Active” throughout. In addition, the selectivity ratio in data set [4] came to 78.7; in [8] it was 0.6; in data set [14], 38.5; in data set [16], 4.

As for `CCCCCCCCCCCCCCCCOP(=O)([O-])OCC[N+](C)(C)C` [MILTEFOSINE], the selectivity ratio worked out at 8.7 in [17]; 20.1 in data set [4]; 10.2 in [8]; 14.5 in [20]; 25.5 in [21]; 5.2 in data set [22]. In addition, the selectivity ratio in data set [14] came out at 12.4; in data set [23], 23.5; in [25] it was 29.9; in data set [16], 4.4. Also, in [18], the CC50 at 48 h worked out at 43 µM. Also, the IC50 in data set [2] turned out to be 2.96 µM; in data set [7] it was 1.83 µM; in data set [19], 1.44 µM; in [13] it was 4.22 µM; in data set [15], 8.33 µM. The CC50 at 96 h in data set [24] came out at 36.8 µM.
